In data set [1] the target is T1, Protein deacetylase HDAC6 (Mus musculus, UniProt Q9Z2V5).
T1 sequence (Q9Z2V5 whole entry): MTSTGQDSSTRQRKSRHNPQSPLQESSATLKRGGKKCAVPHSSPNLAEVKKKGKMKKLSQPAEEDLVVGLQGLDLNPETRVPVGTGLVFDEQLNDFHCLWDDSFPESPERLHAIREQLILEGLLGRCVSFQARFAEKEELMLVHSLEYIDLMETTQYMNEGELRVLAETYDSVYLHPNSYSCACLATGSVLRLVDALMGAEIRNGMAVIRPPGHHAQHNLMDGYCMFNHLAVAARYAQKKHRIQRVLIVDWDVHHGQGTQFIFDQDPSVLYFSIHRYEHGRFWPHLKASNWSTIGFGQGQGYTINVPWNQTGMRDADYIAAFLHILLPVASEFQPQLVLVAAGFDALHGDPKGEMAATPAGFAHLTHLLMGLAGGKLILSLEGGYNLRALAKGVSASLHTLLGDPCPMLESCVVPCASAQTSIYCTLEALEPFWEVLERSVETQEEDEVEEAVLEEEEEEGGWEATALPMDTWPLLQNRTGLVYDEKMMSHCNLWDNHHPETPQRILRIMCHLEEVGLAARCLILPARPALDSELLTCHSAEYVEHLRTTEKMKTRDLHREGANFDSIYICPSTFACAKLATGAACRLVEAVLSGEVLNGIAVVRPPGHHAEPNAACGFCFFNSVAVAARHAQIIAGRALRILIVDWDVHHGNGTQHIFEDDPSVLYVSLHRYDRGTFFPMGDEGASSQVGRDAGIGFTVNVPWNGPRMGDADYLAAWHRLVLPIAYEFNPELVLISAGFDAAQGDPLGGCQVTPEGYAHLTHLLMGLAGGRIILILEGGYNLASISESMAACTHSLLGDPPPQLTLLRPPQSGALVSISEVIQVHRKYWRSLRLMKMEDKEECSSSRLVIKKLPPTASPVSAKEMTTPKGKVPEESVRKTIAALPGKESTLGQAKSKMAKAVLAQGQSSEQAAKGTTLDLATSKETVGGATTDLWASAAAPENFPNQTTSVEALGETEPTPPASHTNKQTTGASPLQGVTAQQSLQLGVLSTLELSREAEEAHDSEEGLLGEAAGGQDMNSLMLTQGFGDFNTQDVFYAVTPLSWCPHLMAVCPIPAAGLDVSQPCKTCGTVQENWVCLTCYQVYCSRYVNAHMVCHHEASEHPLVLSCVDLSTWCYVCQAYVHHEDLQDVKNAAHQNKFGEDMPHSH
Briefly: Inhibition of HDAC6 in mouse N2A cells assessed as increase in alpha tubulin acetylation. Format: cell-based. Summed up: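 N2a cells; α-tubulin acetylation read out; 10-dose EC50 mode, singlet, 3-fold serial dilutions from 100 μM top concentration.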

Data set [2] can be described thus: Oral bioavailability in CD-1 mouse at 30 mg/kg. Format: ADME, organism-based. The following applies: in vivo.
Data set [3] is described as follows: Volume of distribution at steady state in CD-1 mouse at 3 mg/kg, iv. The conditions noted are these: in vivo. Format: ADME, organism-based. A digest of the protocol: (§1)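 Plasma PK in male CD1 mice (n=3, mean) after 3 mg/kg IV; vehicle 5% DMSO in 10% HP-β-CD in saline, pH adjusted with HCl; C0, C1h and Vss derived from plasma profile.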
Data set [4] has as its system MDR1. The data set is described as follows: Efflux ratio of permeability in MDCK-MDR1 cells. Format: ADME, cell-based, Canis lupus familiaris. The following applies: dog.
Data set [5] can be described thus: Half life in CD-1 mouse at 3 mg/kg, iv. It counts as ADME, organism-based. The conditions noted are these: in vivo.
Data set [6] concerns the target T1, Protein deacetylase HDAC6. The data set is described as follows: Inhibition of HDAC6 in mouse N2A cells. It counts as cell-based.
Data set [7] can be described thus: Metabolic stability in mouse Hepatocyte assessed as half life. It counts as ADME, cell-based. The following applies: hepatocytes.
The nature of data set [8]: Ratio of drug level in brain to plasma in C57BL/6 mouse at 3 mg/kg, iv measured after 8 mins by LC-MS/MS analysis. The conditions noted are these: brain and plasma.
The nature of data set [9]: Metabolic stability in mouse liver microsomes assessed as half life. Format: ADME, Microsome.
The nature of data set [10]: Protein binding in mouse brain homogenate. The conditions noted are these: read-out: PB (converted). It counts as ADME, tissue-based.
Data set [11] is described as follows: Initial plasma concentration in CD-1 mouse at 3 mg/kg, iv measured at 0 mins. Format: ADME, organism-based. A digest of the protocol:
as §1

The nature of data set [12]: AUC in CD-1 mouse at 3 mg/kg, iv. The conditions noted are these: in vivo. It counts as ADME, organism-based.
The nature of data set [13]: Free drug concentration in mouse brain at 25 mg/kg measured at 8 mins. Format: ADME, organism-based. The following applies: in vivo. A digest of the protocol: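 Free brain exposure calculated for 25 mg/kg from brain PK at 8 min and brain homogenate binding.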
Data set [14] is described as follows: Plasma concentration in CD-1 mouse at 30 mg/kg, po measured at 1 hr. Format: ADME, organism-based. A digest of the protocol: (§2)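 Plasma PK in male CD1 mice (n=3, mean) after 30 mg/kg oral dosing; formulation 5% DMSO in 10% HP-β-CD in saline, pH adjusted with HCl; C0 and C1h from plasma profile.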
For the next data set, the target named is Histone deacetylase 1 (Mus musculus, UniProt O09106). The data set is described as follows: Inhibition of HDAC1 in mouse N2A cells. It counts as cell-based.
Data set [15] in a line: Half life in CD-1 mouse at 30 mg/kg, po. Format: ADME, organism-based. The conditions noted are these: in vivo.
A short description of data set [16]: Drug concentration in CD-1 mouse plasma at 3 mg/kg, iv measured at 8 mins. Format: ADME, organism-based. Summed up:
(§3)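 Male CD1 mice (n=2) dosed IV at 3 mg/kg; brain and plasma sampled at 8 and 60 min; values reported as mean ± standard error.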

The subject of data set [17] is MDR1. The data set is described as follows: Efflux ratio of apparent permeability from basolateral to apical over apical to basolateral side in MDCK-MDR1 cells incubated for 2 hrs by LC-MS/MS analysis. The following applies: dog.
Data set [18] in a line: Ratio of drug level in brain to plasma in CD-1 mouse at 3 mg/kg, iv measured after 8 mins. The following applies: brain and plasma, read-out: BPR. Format: ADME, organism-based. Summed up:
as §3

Data set [19] in a line: Drug concentration in CD-1 mouse plasma at 3 mg/kg, iv measured at 60 mins. Format: ADME, organism-based. Summed up:
as §3

A short description of data set [20]: Plasma concentration in CD-1 mouse at 3 mg/kg, iv measured at 1 hr. Format: ADME, organism-based. A digest of the protocol:
as §1

A short description of data set [21]: Ratio of drug level in brain to plasma in CD-1 mouse at 3 mg/kg, iv measured after 60 mins. The conditions noted are these: brain and plasma, read-out: BPR. Format: ADME, organism-based. Summed up: as §3
The nature of data set [22]: Protein binding in mouse plasma assessed as unbound fraction measured at 1 hr. It counts as ADME, cell-free. A digest of the protocol: (§4)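 Unbound plasma level derived from total concentrations predicted for 10 mg/kg IP using IV PK data, corrected by measured mouse plasma protein binding; given at initial point and 1 h.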
Data set [23] can be described thus: Drug concentration in CD-1 mouse brain at 3 mg/kg, iv measured at 8 mins. The conditions noted are these: read-out: Ct. Format: ADME, organism-based. A digest of the protocol: as §3
Data set [24] can be described thus: Metabolic stability in mouse plasma assessed as half life. It counts as ADME, cell-free.
Data set [25] can be described thus: AUC in CD-1 mouse at 30 mg/kg, po. It counts as ADME, organism-based. The conditions noted are these: in vivo.
Data set [26] can be described thus: Drug concentration in CD-1 mouse brain at 3 mg/kg, iv measured at 60 mins. It counts as ADME, organism-based. The following applies: read-out: Ct. Summed up: as §3
Data set [27] can be described thus: Protein binding in mouse plasma assessed as unbound fraction measured at initial point. It counts as ADME, cell-free. Summed up:
as §4

The nature of data set [28]: Initial plasma concentration in CD-1 mouse at 30 mg/kg, po measured at 0 mins. The conditions noted are these: read-out: C0. Format: ADME, organism-based. A digest of the protocol:
as §2

Data set [29] is described as follows: Protein binding in mouse plasma. Format: ADME, cell-free. The conditions noted are these: read-out: PPB (converted).
The target of data set [30] is T2, Protein deacetylase HDAC6 (Mus musculus) (UniProt Q9Z2V5).
T2 sequence (whole entry): T1 sequence (Q9Z2V5 whole entry)
Briefly: In vivo inhibition of HDAC6 in C57BL/6 mouse cortex assessed as increase in alpha tubulin acetylation at 20 mg/kg, ip administered bid with interval of 4 hrs and measured after 1.5 hrs of last dosage by Western blot analysis. It counts as functional, organism-based. A digest of the protocol:
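Adult male C57BL/6 mice got two IP injections of 20 mg/kg, 4 h apart, and were killed 1.5 h after the second. Cortical homogenates were Western blotted (n = 3–4 per group) for acetylated α-tubulin/total tubulin densitometric ratio, normalized to vehicle-treated baseline (100%). Mean and standard deviation are reported; significance versus vehicle at p < 0.05 or p < 0.01.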
For orientation: In western blotting, separated proteins are transferred to a membrane and probed.

A further data set is filed under the species Mus musculus. Briefly: Selectivity index, ratio of IC50 for HDAC1 in mouse N2A cells to IC50 for HDAC6 in mouse N2A cells. Format: cell-based.

The source made the active and inactive calls. Some results are limits rather than exact numbers.

Sequence of Histone deacetylase 1 (O09106 whole entry): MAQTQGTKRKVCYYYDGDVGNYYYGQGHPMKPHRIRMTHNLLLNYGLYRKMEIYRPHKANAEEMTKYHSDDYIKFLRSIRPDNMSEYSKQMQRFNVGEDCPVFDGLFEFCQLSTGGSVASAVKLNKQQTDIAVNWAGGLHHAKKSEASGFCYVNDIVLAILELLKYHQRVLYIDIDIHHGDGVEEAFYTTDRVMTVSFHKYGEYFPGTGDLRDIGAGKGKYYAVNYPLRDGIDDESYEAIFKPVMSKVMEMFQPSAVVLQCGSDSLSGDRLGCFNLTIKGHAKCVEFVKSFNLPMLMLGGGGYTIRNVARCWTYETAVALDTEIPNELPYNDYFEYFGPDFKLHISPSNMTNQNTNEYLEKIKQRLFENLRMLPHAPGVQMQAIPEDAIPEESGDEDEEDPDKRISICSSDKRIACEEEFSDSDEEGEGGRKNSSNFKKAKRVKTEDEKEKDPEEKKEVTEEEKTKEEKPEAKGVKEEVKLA

The EC50 is the concentration giving half of the maximal effect. The term bioavailability denotes dose-corrected exposure relative to a reference, in per cent. The low end stands for little systemic uptake, the high end for much systemic uptake. What is called Vdss is the apparent volume that relates the amount in the body to the concentration in plasma or blood. As a reminder, the efflux ratio is a quotient of directional permeabilities that is used to spot active efflux. A word on the IC50: it is the concentration needed to halve the response being measured. The half-life is the time needed for the level to fall by half in the phase considered. What is called AUC is concentration integrated over time. Low readings indicate less exposure, high ones more exposure. `CN1CCc2c(c3ccccc3n2Cc2ccc(C(=O)NO)cc2)C1` [TUBASTATIN A]: the EC50 in data set [1] is 145 nM. This molecule showed a bioavailability in [2] of 5.9%. The molecule further yielded a Vdss in data set [3] of 4.14 L/kg. Besides, the efflux ratio in the data set on MDR1 [4] was 9.83. This molecule also returned a t1/2 in data set [5] of 21 min. Also, the IC50 in [6] came out at 4.4 nM; against Histone deacetylase 1, 8100 nM. Also, the half-life in data set [7] was > 60 min; in data set [9] it was > 60 min; in [15] it was 51.6 min; in data set [24] it was 30 min. For the same molecule, the Kp at 8 min in data set [8] and in data set [18] was 0.15 throughout. Further, the values for the fraction unbound in data set [10] and in [29] were 0.094 and 0.34, respectively. The molecule also displayed a C0 at 0 h in data set [11] of 1240 ng/mL. The results for the AUC in data set [12] and in data set [25] were 227 ng·h/mL and 134 ng·h/mL, respectively. The “Drug uptake(free)” value in data set [13] stood at 0.1 µM. Moreover, the concentration at 1 h in data set [14] amounted to 41.9 ng/mL; in data set [19] it was 20.3 ng/mL; in [20] it was 29.7 ng/mL; in data set [26], 17.5 ng/g. In addition, the concentration at 8 min came out at 274 ng/mL in data set [16] and 40.5 ng/g in data set [23]. Further, in the data set with MDR1 [17], the efflux ratio at 2 h was determined as 9.83. Besides, the Kp at 1 h in data set [21] was found to be 0.86. The “Cp(f)” value in [22] amounted to 90 nM. Besides, the “C0(unbound)” value in data set [27] is 3770 nM. The concentration at 0 h in [28] was found to be 135 ng/mL.

As for `O=C(NO)c1ccc(CN2CCc3ccc(F)cc32)cc1`, the EC50 in data set [1] worked out at 250 nM. In the data set with MDR1 [4], the efflux ratio worked out at 1.05. Moreover, the half-inhibitory concentration (IC50) in data set [6] amounted to 9.7 nM; against Histone deacetylase 1 it was 5540 nM. Also, the outcome in data set [30] was Active. Besides, the Ratio IC50 in the data set listed under Mus musculus is 571. For the same molecule, the concentration at 8 min in data set [16] was 152 ng/mL; in data set [23], 944 ng/g. For the same molecule, in [18], the Kp at 8 min turned out to be 6.21. Moreover, the concentration at 1 h in [19] worked out at 0.8 ng/mL; in [26], 7.6 ng/g. For the same molecule, the Kp at 1 h in data set [21] is 9.5.

`O=C(NO)c1ccc(Cn2cccn2)cc1`: in [1], the EC50 was determined as 932 nM. Moreover, the efflux ratio with MDR1 [4] worked out at 0.51. Also, the figures for the IC50 (in data set [6]; against Histone deacetylase 1) were 45.5 nM and 6860 nM, respectively. The outcome in [30] was Active. Also, the Ratio IC50 in the data set filed under Mus musculus worked out at 150. For the same molecule, the concentration at 8 min was found to be 345 ng/mL in data set [16] and 354 ng/g in [23]. The Kp at 8 min in [18] was 1.03. Further, the concentration at 1 h in data set [19] was 6 ng/mL; in data set [26] it was 30.5 ng/g. Besides, the Kp at 1 h in [21] worked out at 5.08.
